# Screens from PubChem BioAssay.
# TAAR1 antagonist – human TAAR1 antagonism; Q96RJ0; CHO RD-HGA16 TAAR1, Fluo-8 calcium fluorescence, antagonist; inhibition, % at 3 µM; 1.5% of 360,000 active; AID 624466;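 active = inhibition above a per-plate cutoff, the mean inhibition of test compounds on that plate plus 3 SD, cut at about 49% in these data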;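 note: 0% = DMSO plus EC80 beta-PEA response and 100% = DMSO alone without agonist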
#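 Material: CHO RD-HGA16 cells bearing hTAAR1; compound dosing: one-point dosing, 3 µM nominal final; schedule: dye loading 75 min at 37 °C, then 30 min room temperature; measured by: calcium fluorescence with Fluo-8; control set: vehicle and agonist controls; replication: n of 1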
# M1 PAM – potentiates human M1 receptor response to acetylcholine; P11229; CHO-K1 hM1, Fluo-8 calcium fluorescence, ACh EC20; 0% = ACh EC20, 100% = maximal ACh; activation, % at 3 µM; 0.088% of 360,000 active; in the data active = activation above about 19%, passing the limit was not always enough
# Target sequence (P11229 whole entry, looked up): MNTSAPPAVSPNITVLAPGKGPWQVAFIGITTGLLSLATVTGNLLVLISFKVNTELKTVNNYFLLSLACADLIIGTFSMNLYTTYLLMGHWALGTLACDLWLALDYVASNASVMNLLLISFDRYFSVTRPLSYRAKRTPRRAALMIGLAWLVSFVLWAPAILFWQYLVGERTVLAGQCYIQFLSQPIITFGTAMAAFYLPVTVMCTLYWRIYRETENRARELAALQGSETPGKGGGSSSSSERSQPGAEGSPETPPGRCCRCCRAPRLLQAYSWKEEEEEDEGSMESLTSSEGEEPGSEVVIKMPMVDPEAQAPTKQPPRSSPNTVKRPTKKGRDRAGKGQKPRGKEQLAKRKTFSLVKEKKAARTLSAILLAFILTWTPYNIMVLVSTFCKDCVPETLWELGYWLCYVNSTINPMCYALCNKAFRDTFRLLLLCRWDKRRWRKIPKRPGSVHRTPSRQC
# M1 ag – human M1 muscarinic receptor agonism; activation, % at 3 µM; 0.33% of 360,000 active; AID 588814; CHO-K1 hM1, Fluo-8 calcium fluorescence, agonist mode; 0% DMSO, 100% acetylcholine EC100; P11229;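 active = activation above the run's mean compound activation plus 3 SD, cut at about 16% in these data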;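 note: peak over basal fluorescence ratio within a 140 s kinetic read after compound addition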
# CHRM1 antagonist – antagonists of human M1 muscarinic receptor | P11229 | CHO-K1 hM1, Fluo-8 calcium fluorescence, ACh EC80 antagonist | 1.3% of 360,000 active | inhibition, % at 3 µM;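 active = percent inhibition above its own plate's cutoff, namely the mean of that plate's compound wells plus 3 SD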;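 note: peak over basal fluorescence ratio during 140 s after agonist addition; 0% = ACh EC80 plus DMSO and 100% = DMSO alone without agonist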
# m5-HT2A agonist – agonists of mouse serotonin 5-HT2A receptor (HTR2A); P35363; CHO-K1 mHTR2A beta-arrestin complementation, luminescence; percent of 30 µM serotonin response; activation, % at 7.6 µM; 0.66% of 360,000 active; AID 624169;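 active = activation above a run cutoff, the mean activation of all tested compounds plus 3 SD, cut at about 14% in these data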;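 note: 0% = plate median of compound wells and 100% = 30 µM serotonin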
# TAAR1 ag – agonists of human TAAR1; CHO RD-HGA16 TAAR1, Fluo-8 calcium fluorescence; vehicle wells 0%, saturating PEA agonist 100%; activation, % at 3 µM; 0.99% of 360,000 active; AID 624467;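 active = activation above the mean activation of all test compounds in the run plus 3 SD, cut at about 38% in these data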
#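 Assay system: CHO-derived RD-HGA16 cells with stable Gα16 and human TAAR1; timing: 17-24 h seeding, 75 min 37 °C dye, 30 min RT; read-out: % activation from peak over basal fluorescence ratio, DMSO-to-PEA scaled; measured by: kinetic Fluo-8 calcium fluorescence; benchmarks: low control DMSO, high control PEA (EC100); doses: 3 µM single concentration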
# Active calls of the source: *; x = no result shown. A selection: hits, their analogues and other compounds. The true share with any hit is near 3.9%.
SMILES,TAAR1 antagonist,M1 PAM,M1 ag,CHRM1 antagonist,m5-HT2A agonist,TAAR1 ag
Cc1cc(Br)cn2c(Cc3cccc(F)c3)c(-c3ccco3)nc12,-22.7,x,x,x,x,4.0
CCN(CC)C(=O)c1cccc(-c2csc(C(O)c3cccc(Cl)c3)n2)c1 (stereo unspecified),57.0*,-2.9,1.8,3.1,-3.0,2.6
Clc1cccc(Cl)c1C[n+]1ccc2ccccc2c1,-5.0,-16.7,-11.5,31.4*,0.8,3.1
O=C(Nc1nc2ccccc2[nH]1)c1cccc(Cl)c1,3.6,7.7,-0.1,-7.1,5.4,0.1
COc1ccc(-c2cc(NC=O)c3ncc(-c4ccc(C(C)=O)cc4)n3c2)cn1,52.7*,-6.5,-2.1,6.9,0.5,9.3
COc1ccccc1N(C1=NCCCS1)S(=O)(=O)c1ccc(C(C)(C)C)cc1,-4.7,-1.6,-4.6,15.8,-2.9,-0.9
Cc1sc[n+](CC(=O)c2ccc(Br)cc2)c1C,10.3,-2.3,-5.3,4.5,1.2,-0.4
O=C(Nc1ccc(C(=O)O)cc1)/C(=C\C=C\c1ccccc1)NC(=O)c1ccccc1Br,58.6*,8.4,0.3,8.3,2.1,1.9
O=C(O)c1cccc(CSc2nc(-c3ccc(Cl)cc3)cc(C(F)(F)F)n2)c1,53.7*,-3.7,-4.3,7.0,0.0,5.4
COC(=O)c1cc2c(c3c4cc(OC)ccc4n(S(C)(=O)=O)c13)C(=O)N(C)C2,8.4,x,x,x,x,1.1
COC(=O)c1[nH]c2ccccc2c1NC(=O)CNC1CCCCC1,60.6*,-11.8,1.5,37.7*,0.9,21.3
CN(C)CCC=C1c2ccccc2C=Cc2ccccc21,-12.6,-25.4,-6.0,98.1*,-6.1,8.4
CCNc1nc(NC(C)C)nc(NC(C)(C)C)n1,12.3,-19.6,-5.6,33.2*,-5.3,10.1
COc1ccccc1-c1cc(NC=O)c2ncc(-c3cccc(C(C)=O)c3)n2c1,50.3*,4.6,0.2,-1.6,1.9,15.5
Cc1ccc(C(=O)OCC(=O)NC(=O)NCc2ccccc2)cc1C,50.1*,6.3,-2.2,-6.3,4.0,30.4
c1ccc(CNc2nc(NCCc3ccncc3)c3sccc3n2)cc1,106.0*,-30.9,99.2*,91.4*,-8.8,125.2*
CCCC(=O)N(Cc1cc(=O)[nH]c2ccccc12)c1ccc(C)cc1,-1.8,-28.5,1.3,56.9*,2.3,-1.3
CC(=O)Oc1cccc(NC(=O)c2cccc(C(=O)Nc3cccc(OC(C)=O)c3)c2)c1,69.3*,-4.5,-1.3,13.8,1.3,9.4
O=C(CC(c1ccccc1O)N1CCCCC1)N1CCCCC1 (stereo unspecified),-7.7,-22.6,-5.9,69.8*,1.5,8.4
CCOC(=O)c1c(NC(=O)Cn2cnc([N+](=O)[O-])n2)sc(C)c1C,-2.9,7.8,-0.2,-3.9,3.2,-0.1
COC(=O)C1=C(C)N(Cc2cccc(C(F)(F)F)c2)C(=NCC2CC2)NC1c1ccccc1C(F)(F)F (stereo unspecified),15.3,x,x,x,x,9.2
CC(C)N1C(=O)CSC1c1ccc(Br)cc1 (stereo unspecified),-13.9,9.7,-10.2,-0.9,0.3,10.6
Cc1cc(/C=N/n2cnnc2)c(C)n1-c1ccc(OCc2ccc(F)cc2)cc1,35.8,-22.0,-3.3,45.7*,0.5,17.1
O=C(CSc1ncccn1)N1CCc2ccccc2C1,7.3,-1.3,-6.7,2.7,-2.3,6.8
O=C(CCCOc1ccc(Br)cc1)Nc1ccc(S(=O)(=O)N2CCOCC2)cc1,42.8,-13.2,2.6,31.7*,-6.1,16.4
SMILES,TAAR1 antagonist,M1 PAM,M1 ag,CHRM1 antagonist,m5-HT2A agonist,TAAR1 ag
CCN(CC)C(=O)c1cccc(NC(=O)c2cc(-c3ccccn3)nc3ccccc23)c1,48.8*,-9.6,-2.3,19.8,4.2,17.1
CN(C)C(CNc1ncnc2sccc12)c1ccccc1 (stereo unspecified),1.6,-32.6,-14.5,47.1*,6.1,12.6
COc1cccc(OC)c1C(=O)Nc1ccc(Br)c(C(=O)c2ccccc2)c1,52.9*,-11.9,-3.2,32.5,8.2,-0.9
CCN(CC)CCCNC(=O)CSc1nc(C)cc(C)n1,-0.9,6.6,-9.9,-5.8,6.5,-0.9
COc1cc(/C=N/NC(=O)c2cccc(NC(=O)c3ccccc3C)c2)ccc1O,61.3*,-11.5,-2.6,18.6,-0.5,15.3
CO/N=C/c1ccc(N2CCN(C(=O)c3cccc(C(F)(F)F)c3)CC2)c([N+](=O)[O-])c1,54.1*,-9.4,-0.9,9.2,0.2,21.9
COc1ccc(NC(=O)NCCCN2CCc3ccccc3C2)cc1,-16.2,-6.9,-13.9,8.1,-1.8,5.2
OC(CN(c1ccccc1)c1ccccc1)Cn1cnc2ccccc21 (stereo unspecified),57.4*,1.3,-3.5,-6.0,1.9,8.9
CC(C)=N/N=C(/c1ccc([N+](=O)[O-])cc1)C12CN3CN(CN(C3)C1)C2,-5.1,-26.0,49.8*,19.8,-0.6,2.2
O=[N+]([O-])c1cccc(-c2csc(N/N=C/c3cccc(O)c3)n2)c1,34.8,5.9,-2.0,4.0,-2.4,3.7
COC(=O)c1ccc(-c2noc(CN(Cc3nccn3C)C(C)C)n2)cc1,-10.8,-10.4,-15.1,1.6,2.3,3.2
CCCOC(c1ccccc1)(c1ccc(C(F)(F)F)cc1)C(Oc1nc(C)cc(C)n1)C(=O)O (stereo unspecified),-3.8,1.5,-5.3,-15.9,7.0,25.4
Cc1cc(C(=O)NNC(=O)[C@H](C)NC(=O)c2ccc(Br)cc2)c(C)o1,-4.1,23.1,2.3,-17.2,2.8,4.9
CSc1ccc(/C=c2\s/c(=C\C(=O)C(C)(C)C)n(CC(=O)NCCC3=CCCCC3)c2=O)cc1,5.3,5.5,-4.4,-1.0,8.5,0.5
O=C(NCCCN1CCCC1)c1ccc2c(c1)N(Cc1ccc(F)cc1)C(=O)c1ccccc1S2=O (stereo unspecified),-9.6,-15.1,-5.2,25.8,-14.3,7.8
CCNC(=O)NC(=O)COC(=O)c1cccc(S(=O)(=O)N2CC3(C)CC2CC(C)(C)C3)c1 (stereo unspecified),-49.0,-1.1,-0.6,-3.9,-0.1,0.0
